Reference: ChEMBL document CHEMBL1671834, “Novel 3-aryl indoles as progesterone receptor antagonists for uterine fibroids” (ACS Med Chem Lett, 2011)
Calls of active or inactive are those of the source. The calls are words filed in the database; no cut-off is given here.

What was measured:
[1] = Oral bioavailability in rat; assay type: ADME, organism-based; conditions: in vivo
Summary of the method: (§1)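 Compound given to rats as an oral suspension. Bioavailability, tmax, elimination half-life, volume of distribution and clearance determined.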

[2] = tested on: Rattus norvegicus; experiment: Antagonist activity at progesterone receptor in orally dosed ovariectomized Sprague-Dawley rat assessed as reversal of R5020-induced down-regulation of estradiol-induced increase in complement 3 mRNA expression by C3 rat uterine assay; assay type: functional; conditions: po
Summary of the method: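 Ovariectomized rats dosed orally (mg/kg dose response). Estrogen (E2, 0.05 mg/kg) induces complement C3 mRNA in uterus. Progestin R5020 (0.1 mg/kg) down-regulates it. Read-out is reversal of the R5020 effect, expressed as fold over asoprisnil (5 mg/kg). ED50 derived from the dose response.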

[3] = Volume of distribution in rat; assay type: ADME, organism-based; conditions: in vivo; summary of the method: as §1
[4] = tested on: Oryctolagus cuniculus; experiment: Antagonist activity at progesterone receptor in estrogen-primed immature New Zealand White rabbit assessed as inhibition of progesterone-induced endometrial transformation at 1 mg/kg, sc by McPhail assay; assay type: functional, organism-based; design: dose 1 mg/kg
Summary of the method: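 Immature rabbits primed with estrogen, given progesterone 1 mg/kg with test compound at various sc doses. Endometrial transformation scored by McPhail Index.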

[5] = Clearance in rat; assay type: ADME, organism-based; conditions: in vivo; summary of the method: as §1
[6] = Elimination half life in rat; assay type: ADME, organism-based; conditions: in vivo; summary of the method: as §1
[7] = tested on: Oryctolagus cuniculus; experiment: Agonist activity at progesterone receptor in estrogen-primed immature New Zealand White rabbit assessed as stimulation of progesterone-induced endometrial transformation at 30 mg/kg, sc by McPhail assay; assay type: functional, organism-based; design: dose 30 mg/kg
Summary of the method: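 Immature rabbits primed with estrogen, dosed sc without progesterone. Endometrial transformation scored by McPhail Index.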

bioavailability [1]: 31.4%
Vd [3]: 2.3 L/kg
clearance [5]: 2.5 mL/min/kg
half-life [6]: 19.8 h
SMILES: CC(C)n1cc(-c2ccc(C#N)c(F)c2)c2ccc(NS(C)(=O)=O)cc21
ED50 [2]: 0.33 mg/kg
Activity [4]: Active
Activity [7]: Active
